Laboratory results as given in ChEMBL document CHEMBL1122683, “Histamine H2 receptor antagonists. 1. Synthesis of N-cyano and N-carbamoyl amidine derivatives and their biological activities” (1984).

Key:
Cavia porcellus = species: Cavia porcellus; assay: Dose representing 50% inhibition of positive chronotropic response to histamine in guinea pig atrium (5 x 10e -6M); format: functional; conditions: Cardiac atrium, read-out: ED50 (the source's name)
Summary of the method: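 Isolated right atria from guinea pig, three to four preparations per compound. Test agent added 10 min ahead of histamine (5 × 10⁻⁶ M). Read-out is inhibition of the histamine-induced rise in atrial rate. Percent inhibition plotted against log concentration, and the 50%-inhibiting dose read from that curve; means ± SE.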

Canis familiaris = assay: Reduction in acid response to histamine(160 ug/kg/h i.v.) in anesthetized dogs with acute gastric fistula.; format: functional; conditions: Canis lupus familiaris, Stomach, iv
Summary of the method: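 Mongrel dogs of 8–10 kg, fasted 24 h and anesthetized with pentobarbital 30 mg/kg i.v. Pylorus and esophagus ligated, with a stainless steel cannula in the stomach. Histamine infused at 160 μg/(kg h), drugs given i.v., gastric juice collected every 15 min. Inhibition taken from predrug minus minimum acid output (within 45 min). ED50 from a semilog dose-response plot.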

Row | Compound | EC50 (Cavia porcellus) | ED50 (Canis familiaris)
1 | N#CNC(=N)CCSCc1ccc(CN2CCCCC2)o1 | 35 µM | –
2 | CC(=N)Nc1nc(CSCCC(=N)NC#N)cs1 | 9.1 µM | –
3 | N#CNC(=N)CCSCc1noc(NC(=N)N)n1 | > 100 µM | –
4 | CN(C)Cc1ccc(CSCCC(=N)NC#N)s1 | 13 µM | 4.4 mg/kg
5 | CN(C)Cc1cccc(OCCCC(=N)NC#N)c1 | 20 µM | 9 mg/kg
6 | NC(=O)CCSCc1csc(N=C(N)N)n1 | 1 µM | –
7 | N#CNC(=N)CCSCc1ccccn1 | > 100 µM | –
8 | C/N=C(/NC)Nc1nc(CSCCC(=N)NC#N)cs1 | > 100 µM | –
9 | C/N=C(/CCSCc1[nH]cnc1C)NC#N | > 100 µM | –
10 | N#C/N=C(\N)CCSCc1csc(N)n1 | > 100 µM | –
11 | N#CNC(=N)CCCOc1cccc(CN2CCCCC2)c1 | 4.7 µM | 2.3 mg/kg
12 | N#CNC(=N)CCSCc1csc(NC(=N)N)n1 | 0.18 µM | 0.018 mg/kg
13 | C/N=C(/N)Nc1nc(CSCCC(=N)NC#N)cs1 | 1.2 µM | –
14 | Cc1[nH]cnc1CSCCC(=N)NC#N | > 100 µM | –
15 | CN(C)Nc1nc(CSCCC(=N)NC#N)cs1 | > 100 µM | –
16 | N#CNC(=N)CCSCc1ccc(CN2CCOCC2)o1 | > 100 µM | –
17 | N#CNC(=N)CCCCc1csc(NC(=N)N)n1 | 0.12 µM | 0.022 mg/kg

Row | Compound | EC50 (Cavia porcellus) | ED50 (Canis familiaris)
18 | N#CNC(=N)CCSCc1nc[nH]n1 | > 100 µM | –
19 | N#CNC(=N)CCCOc1cccc(CN2CCCC2)c1 | 13 µM | 3.5 mg/kg
20 | CN(C)Cc1ccc(CSCCC(=N)NC#N)o1 | 2.1 µM | 0.28 mg/kg
21 | C/N=C(/CCSCc1ccc(CN(C)C)o1)NC#N | 170 µM | > 10 mg/kg
22 | C/N=C(/CCSCc1csc(N=C(N)N)n1)NC#N | 0.98 µM | 0.39 mg/kg
23 | C#CC/N=C(/CCSCc1nc[nH]c1C)NC#N | > 100 µM | –
24 | Cc1[nH]cnc1CSCCC(=N)NC(N)=O.Cl.Cl | 0.9 µM | 0.22 mg/kg
25 | CCc1[nH]cnc1CSCCC(=N)NC(N)=O.Cl.Cl | 2 µM | 0.33 mg/kg
26 | N=C(N)Nc1nc(CSCCC(=N)NC(N)=O)no1 | 26 µM | –
27 | CC(=N)Nc1nc(CSCCC(=N)NC(N)=O)cs1 | 2.5 µM | –
28 | C/N=C(/N)Nc1nc(CSCCC(=N)NC(N)=O)cs1.Cl.Cl | 0.32 µM | 0.046 mg/kg
29 | N=C(CCSCc1[nH]cnc1C(F)(F)F)NC(N)=O | > 100 µM | –
30 | Cl.Cl.N=C(CCSCc1ccccn1)NC(N)=O | 12 µM | 2.5 mg/kg
31 | Cl.Cl.N=C(CCSCc1nc[nH]n1)NC(N)=O | 41 µM | 6.9 mg/kg
32 | Cl.Cl.N=C(CCSCc1c[nH]cn1)NC(N)=O | 5.3 µM | 1.3 mg/kg
33 | Cl.Cl.N=C(N)Nc1nc(CSCCC(=N)NC(N)=O)cs1 | 0.074 µM | 0.0064 mg/kg
34 | CN/C(=N\CCSCc1nc[nH]c1C)NC#N [CIMETIDINE] | 2.7 µM | 0.33 mg/kg
